Results of several laboratories.
Protocols differ between the studies behind these lines.
Target: Serine/threonine-protein kinase tousled-like 1 (TLK1, Homo sapiens, UniProt Q9UKI8)
One construct used (Q9UKI8 1-766): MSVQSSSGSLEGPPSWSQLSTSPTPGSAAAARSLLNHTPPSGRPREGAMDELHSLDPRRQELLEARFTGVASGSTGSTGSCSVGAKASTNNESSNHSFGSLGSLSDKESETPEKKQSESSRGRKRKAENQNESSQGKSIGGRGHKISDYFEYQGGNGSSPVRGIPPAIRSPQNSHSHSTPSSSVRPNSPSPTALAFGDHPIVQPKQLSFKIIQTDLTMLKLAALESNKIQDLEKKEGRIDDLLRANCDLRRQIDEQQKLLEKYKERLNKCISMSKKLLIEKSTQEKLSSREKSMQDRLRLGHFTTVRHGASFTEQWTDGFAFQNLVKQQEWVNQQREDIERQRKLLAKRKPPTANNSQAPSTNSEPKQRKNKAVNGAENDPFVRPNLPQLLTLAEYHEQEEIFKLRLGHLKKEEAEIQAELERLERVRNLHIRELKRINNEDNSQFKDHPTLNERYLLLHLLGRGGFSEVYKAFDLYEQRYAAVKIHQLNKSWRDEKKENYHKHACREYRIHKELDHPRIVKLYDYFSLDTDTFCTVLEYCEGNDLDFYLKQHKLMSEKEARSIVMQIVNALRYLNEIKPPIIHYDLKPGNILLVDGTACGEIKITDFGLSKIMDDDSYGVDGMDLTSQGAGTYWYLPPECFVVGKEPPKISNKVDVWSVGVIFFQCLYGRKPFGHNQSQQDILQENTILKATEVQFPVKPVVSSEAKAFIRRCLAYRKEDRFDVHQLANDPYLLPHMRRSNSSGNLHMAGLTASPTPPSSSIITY

CC(=O)Nc1c(C(C)=O)c(=O)n(C)c2nc(-c3ccc(Cl)cc3Cl)c(-c3ccc(Cl)cc3)cc12
remaining binding (cell-free assay, competition with immobilised ligand; 1 µM): 100%

O=C(c1ccc(Nc2ncc(Cl)c(-c3cc4ccccc4s3)n2)cc1)N1CCC(N2CCCC2)CC1
remaining binding (binding, competition with immobilised ligand; 1 µM): 32%

CCS(=O)(=O)c1cc2cc(C[C@](O)(CC(C)(C)c3ccc(F)cc3C(N)=O)C(F)(F)F)[nH]c2cn1
remaining binding (cell-free assay, competition with immobilised ligand; 1 µM): 75%

c1cncc(-c2cccc(Nc3nccc(NC4CCCCC4)n3)c2)c1
remaining binding (binding, competition with immobilised ligand; 10 µM): 100%

COc1cnc(Nc2cccc(S(N)(=O)=O)c2)nc1N1CCN(c2ccccc2)C(=O)C1
remaining binding (binding, competition with immobilised ligand; 1 µM): 97%

CCN1CCN(Cc2ccc(C(=O)Nc3ccc(C)c(Oc4ccc5c(c4)CC(=O)N5)c3)cc2C(F)(F)F)CC1
remaining binding (binding, competition with immobilised ligand; 1 µM): 88%

COc1ncc2cc3ccccc3nc2c1C#N
remaining binding (cell-free assay, competition with immobilised ligand; 5 µM): 86%

O=C(NC[C@@H]1[C@H]2CN(C(=O)OCc3cc(C(F)(F)F)cc(C(F)(F)F)c3)C[C@@H]12)c1ccc2[nH]nnc2c1
remaining binding (cell-free assay, competition with immobilised ligand; 1 µM): 68%

O=C(c1ccc(Nc2nccc(-c3cc4ccccc4s3)n2)cc1)N1CCC(N2CCCC2)CC1
remaining binding (binding, competition with immobilised ligand; 1 µM): 12%

N[C@H]1CCN(c2nccc(-c3cnn4ncccc34)n2)C1
remaining binding (binding; 1 µM): 64%

O=C1NC(c2ccccn2)Sc2ccccc21 (centres unmarked)
remaining binding (cell-free assay, competition with immobilised ligand; 1 µM): 94%

F[C@@H]1CCN(c2nccc(-c3cnn4ncccc34)n2)C1
remaining binding (binding; 1 µM): 100%

Cc1nccc(COC(=O)N2C[C@@H]3[C@@H](CNC(=O)c4ccc5[nH]nnc5c4)[C@@H]3C2)n1
remaining binding (cell-free assay, competition with immobilised ligand; 1 µM): 87%

C[C@@H](c1ccc(-n2cnc3c(N)ncnc32)cc1)N1CCc2nn(C)c(Cc3ccccc3)c2C1=O
remaining binding (binding, competition with immobilised ligand; 0.1 µM): 81%

CC1CCCN1c1nccc(-c2cnn3ncccc23)n1 (centres unmarked)
remaining binding (binding; 1 µM): 97%

Cc1cnc(Nc2ccc(C(=O)N3CCC(N4CCCC4)CC3)cc2)nc1-c1cc2ccccc2s1
remaining binding (binding, competition with immobilised ligand; 1 µM): 21%

C[C@@H]1CCN(c2nccc(-c3cnn4ncccc34)n2)C1
remaining binding (binding; 1 µM): 79%

O=C(NCC1CCOCC1)c1n[nH]cc1NC(=O)c1c(F)cccc1F
remaining binding (binding, competition with immobilised ligand; 1 µM): 87%

CCc1ccccc1C(=O)Nc1n[nH]c2c(C)c(F)c(C3C(C#N)=C(C)N(C)C(C)=C3C#N)cc12
remaining binding (cell-free assay, competition with immobilised ligand; 1 µM): 100%

CN(c1nccc(-c2cnn3ncccc23)n1)C1CC1
remaining binding (binding; 1 µM): 100%
